Screens: PubChem BioAssay, several laboratories
SENP8 block-1: human SENP8 protease inhibitors, primary screen, biochemical, fluorescence, Nedd8 protein substrate, uHTS. hit rate 0.64% among 360,000. inhibition, % at 20 µM. recombinant SENP8. AID 602440, 2012. Sentrin-specific protease 8 (Homo sapiens), Q96LD8; in the data active = inhibition mostly above about 40%, no sharp cut-off; inactive = mostly below about 27%
SENP1 FRET inh: human SENP1 catalytic domain inhibitors, primary screen, biochemical, FRET, uHTS; recombinant SENP1 catalytic domain, CyPet-SUMO1-YPet FRET cleavage; inhibition, % at 10 µM; AID 624204, 2012; hit rate 0.21% among 360,000; Sentrin-specific protease 1 (Homo sapiens), Q9P0U3;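 active = inhibition at least 30% at 10 µM, raw YFP signal under a set limit, fluorescence ratio 0.5 to 1.5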;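 also: 0% = enzyme with DMSO and 100% = no enzyme wells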
Target sequence (Q9P0U3 419-644 limits assumed): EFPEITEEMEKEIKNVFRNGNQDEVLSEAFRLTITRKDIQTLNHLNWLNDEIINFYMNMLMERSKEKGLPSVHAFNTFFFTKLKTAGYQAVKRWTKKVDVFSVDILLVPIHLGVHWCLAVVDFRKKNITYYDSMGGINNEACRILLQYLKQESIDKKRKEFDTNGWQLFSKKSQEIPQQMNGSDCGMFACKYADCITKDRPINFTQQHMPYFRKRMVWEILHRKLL
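Test system: recombinant human SENP1 catalytic domain, His6-tagged / Medium: pH 8 Tris buffer with EDTA, NaCl, BME, BSA, NP40, catalase / Also added: SUMO1 FRET substrate flanked by Cypet and Ypet, 25 nM / Times: 50 min reaction at room temperature / Signal: FRET, CFP and YFP emission / Control set: no-enzyme low control and enzyme-plus-DMSO high control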
SENP7 block: SENP7 protease inhibitors, primary screen, biochemical, luminescence, uHTS; Sentrin-specific protease 7 (Homo sapiens), Q9BQF6; recombinant SENP7, Z-RLRGG-aminoluciferin luminescence, 40 min; inhibition, % at 5 µM; hit rate 1.5% among 330,000; AID 434973, 2010;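 active = inhibition above about 50% at the single test dose, limit read from the data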;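 also: plate controls were DMSO with enzyme for no effect and no enzyme buffer wells for full effect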
Target sequence (Q9BQF6 706-1050 limits assumed): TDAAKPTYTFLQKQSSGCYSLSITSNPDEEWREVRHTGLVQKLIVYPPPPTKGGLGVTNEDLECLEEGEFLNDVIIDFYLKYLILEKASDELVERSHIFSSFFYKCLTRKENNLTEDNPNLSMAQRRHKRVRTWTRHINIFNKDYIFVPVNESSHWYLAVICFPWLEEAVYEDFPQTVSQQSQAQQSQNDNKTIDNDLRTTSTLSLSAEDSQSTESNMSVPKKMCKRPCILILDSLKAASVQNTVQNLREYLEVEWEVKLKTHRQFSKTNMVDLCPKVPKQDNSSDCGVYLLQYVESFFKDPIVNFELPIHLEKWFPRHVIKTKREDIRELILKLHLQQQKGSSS
SENP8 block-2: SENP8 protease inhibitors, primary screen, biochemical, luminescence; inhibition, % at 10 µM; hit rate 1.2% among 330,000; AID 2540, 2010; purified SENP8, Z-RLRGG-aminoluciferin cleavage; Sentrin-specific protease 8 (Homo sapiens), Q96LD8; in the data active = inhibition above about 50%
HSP90 refold inh: HSP90 inhibitors, primary screen, cell lysate, luminescence; inhibition, % at 5.6 µM; Heat shock protein HSP 90 (rabbit reticulocyte lysate; luciferase refolding); Rabbit reticulocyte lysate, luciferase refolding luminescence, 3 h; hit rate 0.91% among 290,000;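 active = inhibition above the screen-wide mean plus 3 SD, computed separately per campaign, cut at about 16% in these data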;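 also: 0% = DMSO wells and 100% = 60 µM geldanamycin wells; inhibitors lower the luminescence because luciferase stays unfolded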
SENP6 block: SENP6 protease inhibitors, primary screen, biochemical, luminescence, uHTS; Recombinant SENP6 catalytic domain, aminoluciferin luminescence; inhibition, % at 10 µM; hit rate 1.8% among 330,000; AID 2599, 2010;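 active = inhibition above about 50% at the single tested dose, limit read from the data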;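 also: plate controls were DMSO wells with enzyme for no effect and DMSO wells lacking enzyme for full effect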
Numbers without * were called inactive; . = not tested or not shown. An excerpt weighted towards active compounds, which were near 2.9% of everything screened.

SMILES | SENP8 block-1 | SENP1 FRET inh | SENP7 block | SENP8 block-2 | HSP90 refold inh | SENP6 block
O=C(NC(=S)Nc1ccc2c(c1)C(=O)c1ccccc1C2=O)c1ccc(F)cc1 | . | . | 64* | 52* | 4 | 78*
O=C(Cc1csc(N2CCOCC2)n1)N/N=C/c1ccc(O)c(O)c1O | 59* | -1 | . | . | -1 | .
O=C(N/N=C/c1ccccc1)c1ccc2c(c1)OCO2 | 19 | 0 | 19 | -2 | 16* | 11
COc1ccc(C(=O)Oc2ccc[nH]c2=O)cc1 | 14 | 2 | -3 | -17 | 2 | -26
O=c1c2ccc(F)cc2sn1-c1ccccc1 | 10 | 1 | . | . | . | .
COc1ccc(-[n+]2c(C)cc(/C=C3\Sc4ccccc4N3C)cc2C)cc1 | 43* | -25 | 8 | 4 | 2 | 0
O=C(Nc1ccc([N+](=O)[O-])cc1Cl)c1cc(Cl)ccc1O | 12 | 3 | 100* | 98* | . | 99*
CC(C)NCC(O)c1ccc(NS(C)(=O)=O)cc1 (centres undefined) | 5 | 1 | 7 | 0 | 0 | -3
O=C1C=C(Nc2cccnc2)c2ccccc2C1=O | 91* | 3 | . | . | . | .
CCN1C(=O)[C@H]2[C@H]3CN=C(SC)N3[C@@](Cc3ccccc3)(C(=O)OC)[C@H]2C1=O | 5 | 3 | -8 | . | . | .
O=C(NCc1ccccc1)c1cccc(COc2ccccc2Cl)c1 | 10 | 1 | -9 | -11 | 17* | 4
O=C(CN1CCN(c2ccccc2O)CC1)Nc1ccnn1C1CCCC1 | -3 | -3 | 5 | -6 | . | -4
COc1ccc(/C=C2/C(=O)N(c3nc4ccccc4s3)N=C2CSc2ccc(Cl)cc2)cc1 | 40* | -3 | 4 | 2 | 2 | 1
O=c1c2ccccc2nc(/C=C/c2c[nH]c3ccccc23)n1CCO | -183 | -36 | 0 | 0 | 2 | 3
Cc1ccc(/C=C2\SC(=S)N(CCC(=O)NNS(=O)(=O)c3ccccc3)C2=O)cc1 | 59* | -3 | -3 | 4 | 2 | -3
O=c1c(O)c(-c2cc(O)c(O)c(O)c2)oc2cc(O)cc(O)c12 | 39* | 84* | 3 | 4 | . | 13
O=C(Cc1ccsc1)N1CCN(S(=O)(=O)c2ccccc2F)CC1 | 10 | -3 | 8 | 4 | . | 11
CCCCN1C(=O)C(=O)c2cc(Cl)ccc21 | -41 | -3 | 7 | 10 | . | 0
Cc1cc2c(cc1S(=O)(=O)CCC(=O)N1CC(C)CC(C)C1)OCC(=O)N2 (centres undefined) | 0 | 1 | -10 | -4 | -4 | -16
CC1=Nc2cccc3cccc(c23)N1 | 47* | -10 | 13 | 4 | 4 | 14
Cc1cccc2nc(-c3cccnc3)c(NCCC(C)C)n12 | -435 | -8 | 4 | 3 | -1 | -11
O=C(Nc1ccccc1N1CCCC1)c1cc2ccccc2o1 | -10 | -6 | 19 | 35 | -4 | 63*
C[C@@H]1CCCCO[C@H](CN(C)C(=O)Nc2ccc(C(F)(F)F)cc2)[C@@H](C)CN([C@H](C)CO)C(=O)c2cc(NC(=O)c3ccncc3)ccc2O1 | 15 | -1 | . | . | . | .
Cc1csc(CNc2ncnc3ccc(-c4cccc(Cl)c4)cc23)c1 | -253 | 0 | 2 | 3 | . | 6
CCOc1ccccc1NC(=O)Nc1cccc(NC(C)=O)c1 | 25 | 1 | -4 | -4 | -2 | -12
SMILES | SENP8 block-1 | SENP1 FRET inh | SENP7 block | SENP8 block-2 | HSP90 refold inh | SENP6 block
Cc1cc(C)[n+](Cc2ccccc2)cc1C(N)=O | 24 | 2 | -9 | 3 | . | 3
CCCCn1c(NC(=O)c2ccc(F)cc2)c(C#N)c2nc3ccccc3nc21 | . | . | 19 | 95* | . | 92*
CCOC(=O)C1CCCN(C2=C(NS(=O)(=O)c3ccc(Br)cc3)C(=O)c3ccccc3C2=O)C1 (centres undefined) | 58* | 2 | 39 | 16 | 1 | 43
O=C(Nc1nc2ccsc2c(=O)s1)c1ccc(Cl)cc1 | -113 | -29 | 100* | 94* | -4 | 95*
O=C(O)CC(C(=O)O)N1C(=O)/C(=C/C=C/c2ccco2)SC1=S (centres undefined) | 9 | 42* | -12 | -3 | -4 | -67
O=c1cc(-c2ccc(F)cc2)[nH][nH]1 | 28 | 3 | 6 | -6 | 17* | -1
Cn1c(=O)[nH]c2nc[nH]c2c1=O | 13 | -3 | 4 | -4 | . | 9
Cc1nc2c(OCCN3C(=O)c4ccccc4C3=O)cccn2c1N(C)C(=O)CCC1CCCC1 | 26 | 2 | . | . | . | .
COc1ccc2[nH]c3c(c2c1)CCNC3=O | -451 | -2 | -2 | 4 | . | -13
O=C(CSc1ccc(-c2ccccn2)nn1)c1ccccc1 | 33 | 0 | -9 | -10 | -3 | 9
O=C(CSc1nnc(SCc2ccccc2)s1)N/N=C/c1ccc(C(=O)O)cc1 | 14 | -1 | 24 | 51* | 0 | 20
COC(=O)CCN1CCc2cc(N=Nc3ccc([N+](=O)[O-])cc3)ccc21 | 29 | 3 | 80* | -22 | 0 | -23
Cc1ccsc1C(=O)OCC(=O)NCCNC(=O)COC(=O)c1sccc1C | 1 | 1 | 5 | 3 | . | -1
CCN(CC)C(=O)Cn1cnc2sc(C(=O)NCCCN3CCOCC3)c(C)c2c1=O | 7 | 0 | 2 | 1 | 1 | -4
C=CCc1cccc2cc(C(=O)Nc3cccc(C(=O)O)c3)c(=O)oc12 | . | . | 25 | 21 | -3 | 55*
Cc1occc1C(=O)N=Nc1c(O)n(C)c2ccccc12 | 25 | 4 | 75* | 47 | -1 | 73*
Cc1ccccc1NC(=O)CN1C(=O)NC2(CCCCCCC2)C1=O | 3 | 0 | 5 | 4 | . | -3
COc1ccc(S(=O)(=O)N(C)C[C@H]2Oc3c(NS(=O)(=O)c4cn(C)cn4)cccc3C(=O)N([C@H](C)CO)C[C@@H]2C)cc1 | 16 | 0 | 5 | 8 | . | -14
CC(C)(C)c1ccc(OC(=O)Nc2ccc(O)c(C(=O)O)c2)cc1 | -263 | 3 | 18 | 72* | 12 | 83*
CC(CN1CCCC1)OC(=O)c1ccc(Br)cc1 (centres undefined) | 29 | 2 | 0 | -3 | -4 | -23
CC1CCc2c(sc3ncn(CCO)c(=O)c23)C1 (centres undefined) | 1 | 4 | 1 | -3 | 2 | 15
